The source made the active and inactive calls. No cut-off for these calls is given here.

The test system of series [1] is 3T3-L1. The series is described as follows: Activation of AMPK pathway in mouse 3T3-L1 cells assessed as increase in NRF2 mRNA expression at 1 uM after 24 hrs by RT-qPCR analysis. The class given is cell-based. The following applies: filed as activator. On the technique in general: Real-time PCR tracks product formation cycle by cycle.
Series [2] concerns 3T3-L1. The series is described as follows: Lipid lowering activity in mouse 3T3-L1 cells assessed as adipogenic cocktail-induced triglyceride levels at 1 uM incubated for 6 days by GPO-POD assay relative to control. The class given is functional. The following applies: time 6 day. The procedure, abridged:
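Confluent 3T3-L1 cells were treated from day 0 in cocktail (IBMX, dexamethasone, insulin) for 3 days, then re-dosed in insulin medium for 3 more days. For dose–response, concentrations were 0–10 µM (0.01, 0.1, 0.3, 1, 3, 10). On day 6, cells were lysed in 0.2% Triton X-100 and TG was measured by GPO-POD and normalized to BCA protein as % of control. EC50 was fitted from the dose–response. N = 4.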

The subject of series [3] is C2C12. As to the kind of experiment: Activation of AMPK pathway in mouse C2C12 cells assessed as increase in glucose uptake at 1 uM after 6 hrs in presence of insulin by 2-NBDG/Hoechst 33342 staining based Confocal microscopic method. The class given is cell-based. The following applies: filed as activator. The gist of the method:
(§1)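 C2C12 myoblasts kept in DMEM with 10% FBS and 1% penicillin/streptomycin at 37 °C under 5% CO2.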

The test system of series [4] is C2C12. As to the kind of experiment: Activation of AMPK pathway in mouse C2C12 cells assessed as increase in glucose uptake at 1 uM after 6 hrs by 2-NBDG/Hoechst 33342 staining based Confocal microscopic method. The class given is cell-based. Particulars: filed as activator. The gist of the method: as §1
Series [5] relates to 3T3-L1. The series is described as follows: Activation of AMPK pathway in mouse 3T3-L1 cells assessed as increase in TFAM mRNA expression at 1 uM after 24 hrs by RT-qPCR analysis. Particulars: filed as activator. The class given is cell-based.
Series [6] concerns Mus musculus. As to the kind of experiment: Antiobesity activity in high fat diet-induced obese C57BL/6J mouse model assessed as TG level at 20 mg/kg, ip administered for every other days for 6 weeks by auto-analyzer method (reference value: 1.2 +/- 0.02 mM). The class given is functional. The procedure, abridged:
(§2)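 Male C57BL/6J mice (7–8 weeks) fed HFC diet (60% fat, 1% cholesterol) for up to 14 weeks. From week 9, given 20 mg/kg i.p. every other day for 6 weeks in saline with 10% ethanol and 10% castor oil, or vehicle. Body weight and food intake recorded daily. At end, mice fasted 6 h, anesthetized, and blood collected into EDTA. Plasma chemistry run on an auto-analyzer; insulin by ultra-sensitive ELISA.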

The subject of series [7] is Mus musculus. The series is described as follows: Antiobesity activity in high fat diet-induced obese C57BL/6J mouse model assessed as decrease in lean mass at 20 mg/kg, ip administered for every other days for 6 weeks. The class given is functional, organism-based.
The subject of series [8] is Mus musculus. The series is described as follows: Antiobesity activity in high fat diet-induced obese C57BL/6J mouse model assessed as creatinine level at 20 mg/kg, ip administered for every other days for 6 weeks by auto-analyzer method (reference value: 14.9 +/- […]). The class given is functional. The gist of the method:
as §2

Series [9] concerns Mus musculus. As to the kind of experiment: Antiobesity activity in high fat diet-induced obese C57BL/6J mouse model assessed as total bilirubin level at 20 mg/kg, ip administered for every other days for 6 weeks by auto-analyzer method (reference value: 1.3 +/- 0.12 mM). The class given is functional.
Series [10] deals with 3T3-L1. The series is described as follows: Activation of AMPK pathway in adipogenic cocktail-induced mouse 3T3-L1 cells with SiRNA-induced AMPKalpha knock down assessed as decrease in TG level at 1 uM after 6 days by GPO-POD assay. The class given is cell-based. Particulars: time 6.0 day. The gist of the method: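 3T3-L1 cells at 80% density transfected with 50 nM AMPKα siRNA or negative control for 24 h. Once confluent, differentiated with adipogenic cocktail with or without compound. Protein by Western blot normalized to actin. TG measured by GPO-POD kit, normalized to BCA protein, expressed as % of control.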

The subject of series [11] is 3T3-L1. The series is described as follows: Lipid lowering activity in mouse 3T3-L1 cells assessed as adipogenic cocktail-induced triglyceride levels at 1 uM after 3 to 6 days by GPO-POD assay relative to control. The class given is functional. The following applies: time 3-6 day. The procedure, abridged:
(§3)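 3T3-L1 cells were differentiated (cocktail on days 0–3, insulin thereafter) with 1 µM compound present during defined windows (days 0–3, 3–6, 6–9, or 0–3/0–6/0–9). TG was measured at day 9 by GPO-POD after Triton X-100 lysis and sonication. TG was normalized to BCA protein and expressed as % of differentiated control.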

The test system of series [12] is Mus musculus. The series is described as follows: Anti-hyperglycemic activity in high fat diet-induced obese C57BL/6J mouse model assessed as decrease in blood glucose level at 20 mg/kg, ip after 6 hrs. The class given is functional, organism-based. The procedure, abridged:
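C57BL/6J mice fed HFC diet (60% fat, 1% cholesterol). Single i.p. injection of saline or compound at 20 mg/kg. Blood glucose measured with a glucose monitor at 0, 0.5, 1, 2, 4, 8, 12 and 24 h.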

In series [13] the test system is 3T3-L1. The series is described as follows: Inhibition of mouse 3T3-L1 cells adipocyte differentiation assessed as reduction in adipogenic cocktail-induced PPARgamma protein expression at 0.3 to 1 uM after 24 hrs by Western blot analysis. The class given is functional, cell-based. The following applies: dose 0.3-1 µM. The procedure, abridged:
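3T3-L1 preadipocytes were exposed to adipogenic cocktail with compound (0.3 or 1 µM) and harvested on day 1. Lysates were resolved by SDS-PAGE, immunoblotted (primary antibody overnight at 4 °C, HRP secondary) and quantified by densitometry normalized to actin.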
Background: In western blotting, separated proteins are transferred to a membrane and probed.

Series [14] can be described thus: Half life in Sprague-Dawley rat at 2 mg/kg, iv up to 24 hrs by LC-MS/MS analysis. The class given is ADME, organism-based. The following applies: in vivo. The procedure, abridged: (§4)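 Male SD rats (180–220 g, n = 3) received compound in ethanol/saline (5:95), either intravenously at 2 mg/kg or intragastrically at 5 mg/kg. Plasma was sampled at 0, 0.5, 1, 2, 4, 8, 12 and 24 h. Concentrations were measured by LC-MS/MS, and PK parameters were calculated from the concentration–time data.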

The subject of series [15] is Mus musculus. The series is described as follows: Antiobesity activity in high fat diet-induced obese C57BL/6J mouse model assessed as decrease in calorie intake at 20 mg/kg, ip administered for every other days for 6 weeks. The class given is functional, organism-based. The procedure, abridged:
as §2

The test system of series [16] is 3T3-L1. The series is described as follows: Activation of AMPK pathway in mouse 3T3-L1 cells assessed as increase in ACSL mRNA expression at 0.3 to 1 uM after 24 hrs by RT-qPCR analysis. Particulars: filed as activator, dose 0.3-1 µM. The class given is cell-based.
Series [17] deals with 3T3-L1. As to the kind of experiment: Activation of AMPK pathway in mouse 3T3-L1 cells assessed as increase in CPT1beta mRNA expression at 0.3 to 1 uM after 24 hrs by RT-qPCR analysis. The class given is cell-based. Particulars: filed as activator, dose 0.3-1 µM.
The nature of series [18]: Clearance in Sprague-Dawley rat at 2 mg/kg, iv up to 24 hrs by LC-MS/MS analysis. The class given is ADME, organism-based. Particulars: in vivo. The gist of the method: as §4
Series [19] deals with 3T3-L1. As to the kind of experiment: Lipid lowering activity in mouse 3T3-L1 cells assessed as adipogenic cocktail-induced triglyceride levels at 1 uM after 3 days by GPO-POD assay relative to control. Particulars: time 3 day. The class given is functional. The procedure, abridged:
as §3

Series [20] concerns Mus musculus. As to the kind of experiment: Antiobesity activity in high fat diet-induced obese C57BL/6J mouse model assessed as ALT level at 20 mg/kg, ip administered for every other days for 6 weeks by auto-analyzer method (reference value: 231.9 +/- 18.5 U/L). The class given is functional. The gist of the method: as §2
Series [21] concerns 3T3-L1. As to the kind of experiment: Lipid lowering activity in mouse 3T3-L1 cells assessed as adipogenic cocktail-induced triglyceride levels at 1 uM up to 9 days by GPO-POD assay relative to control. The class given is functional, cell-based. Particulars: time day <=9. The gist of the method: as §3

As to `CN(C)CCCNc1nc(-c2[nH]c3ccccc3c2C=O)nc2ccccc12`, the result in series [1], in [3], in [4] and in [5] was Active. The Activity in series [2] is on record as 20.8%.

For the molecule `COc1ccc2[nH]c(-c3nc(NCCCCN4CCCC4)c4ccccc4n3)c(C=O)c2c1`, the Activity in series [6] turned out to be 0.92 mM; in [8] it was 14.5 µM; in series [9], 0.9 mmol; in series [11] it was 61.8%; in series [19] it was 74.2%; in series [20], 52 U/L. Further, the result in series [7], in series [12], in series [16], in series [17] and in [21] was Active. In addition, the result in series [10] and in [15] was inactive. Moreover, in series [13], the inhibition entry is “Active”. The molecule further gave a half-life in series [14] of 4.4 h. Besides, the clearance in series [18] is 107 mL/min/kg.

Usually half-life stands for the time in which the quantity being followed falls by half. A word on the clearance: it is the rate of elimination divided by the concentration. Lower therefore signals inefficient removal.

The values are drawn from ChEMBL document CHEMBL4732044, “Discovery of a promising agent IQZ23 for the treatment of obesity and related metabolic disorders” (Eur J Med Chem, 2020).
